Laboratory results taken from PMC7224360 (Peptide science (Hoboken, N.J.), 2018).
“Also recorded” adds a separate entry of the source.

Columns and labels:
Gαi3 (N18TG2 membranes) = experiment: [35S]GTPγS binding, antibody-capture SPA, Gαi3, N18TG2 membranes; assay type: biochemical; conditions: for [35S]GTPγS binding to Gαi3 compared with IL4: N18TG2 membranes (5 µg protein), peptides up to 100 µM, IL4 100 µM, n=3-5
Summary of the method: (§1)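 N18TG2 neuroblastoma membranes (5 µg protein) were incubated with [35S]GTPγS plus WIN55212–2 (1 µM), unphosphorylated IL4 peptide (100 µM) or phosphopeptides (20–100 µM). Captured by SPA with anti-Gαo (n=3–4) or anti-Gαi3 (n=3–5) antibody. Specific binding (CPM) = total minus non-specific. Normalised to mean WIN55212–2 stimulation as 100%. Mean ± SEM; one-way ANOVA with Dunnett's post hoc test.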

[1] = system: adenylyl cyclase (AC6) in N18TG2 cells; experiment: Inhibition of forskolin-stimulated cAMP accumulation in N18TG2 cells; assay type: cell-based; conditions: for Inhibition of cAMP accumulation at 100 µM versus IL4 or IL4pSer402: forskolin 1 µM, peptide 100 µM, n=3
Gαo (N18TG2 membranes) = experiment: [35S]GTPγS binding, antibody-capture SPA, Gαo, N18TG2 membranes; assay type: biochemical
Summary of the method: as §1

[2] = Circular dichroism spectropolarimetry in membrane-mimetic solvents; assay type: physicochemical; conditions: 75 μM peptide; for CD conformation in phosphate buffer: Na2HPO4/KH2PO4 buffer, pH 7.0; for CD conformation in SDS: SDS in phosphate buffer; for CD isodichroic point: SDS titration; for CD conformation in methanol: methanol (up to 50%)
NMR secondary structure = assay type: physicochemical; conditions: average of representative NMR conformers, SDS micelles
Summary of the method: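 Test peptides at 5 mM in 90% H2O/10% D2O, pH 4.5, with perdeuterated SDS (300 mM) added to give a peptide:detergent ratio of 1:60. 1D spectra were recorded at 300–320 K. DQF-COSY, TOCSY and NOESY spectra were acquired, with 340 ms NOESY used for restraints (1.8–2.7, 1.8–3.5 or 1.8–5 Å). CYANA generated 50 structures and the 20 with lowest target function were kept. Structures were energy-minimised and refined with 3JHNHα-derived dihedrals. Secondary shifts are relative to random-coil values.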

[3] = cited from earlier work
Gi/o = conditions: cited from earlier work
[4] = system: cAMP (Gi/o pathway); Chinese hamster ovary cells without CB1R; conditions: cited from earlier work
[5] = at reported concentrations, ANOVA, Dunnett's

Molecule: RSKDLRHAFRpSMFPSSE [IL4pSer411]
- Significance of Gi3 stimulation versus WIN55212–2 (not versus IL4) (Gαi3 (N18TG2 membranes); ANOVA, Dunnett's, *P<0.05): significantly different compared to WIN55212–2 but not IL4
- [35S]GTPγS binding to Gαi3 compared with IL4 (Gαi3 (N18TG2 membranes)): more efficacious than IL4
- Inhibition of cAMP accumulation at 100 µM versus IL4 or IL4pSer402 ([1]; N18TG2 cells): inhibited cAMP accumulation to a greater extent than IL4 or IL4pSer402; also recorded: more efficaciously than IL4 and IL4pSer402
- Significance of Gαo stimulation versus WIN55212–2 and IL4 (Gαo (N18TG2 membranes); ANOVA, Dunnett's, ***P<0.0001): significantly different compared to WIN55212–2 and IL4
- [35S]GTPγS binding to Gαo, fold greater than WIN55212–2 or IL4 (Gαo (N18TG2 membranes); N18TG2 membranes, WIN55212–2 1 µM, IL4 100 µM): 3 fold
- CD conformation in phosphate buffer [2]: random coil structure
- CD conformation in SDS [2]: characteristics of α-helical structure
- CD isodichroic point [2]: 203 nm
- CD conformation in TFE [2]: random coil structure
- CD conformation in methanol [2]: random coil structure
- CD negative minimum wavelength in phosphate buffer ([2]; phosphate buffer pH 7.0): 198 nm
- Distance between Cα carbons of Arg401 and Glu417 (NMR secondary structure): 23.68 Å

Molecule: CN(C)CCCn1cc(C2=C(c3c[nH]c4ccccc34)C(=O)NC2=O)c2ccccc21 [bisindolylmaleimide 1, reference compound]
- Effect of PKC inhibitor on bradykinin augmentation of CP55940 response ([1]; N18TG2 cells, bisindolylmaleimide I 100 nM, bradykinin 100 nM, Fig. 7C): reversed by the PKC inhibitor

Molecule: CCCCCCC(C)(C)c1ccc([C@@H]2C[C@H](O)CC[C@H]2CCCO)c(O)c1 [CP55940, reference compound]
- Effect of SR141716 on inhibition of cAMP accumulation by CP55940 ([1]; N18TG2 cells, CP55940 versus CP55940 plus SR141716, **P<0.005): Significant difference was found between CP55940 and CP55940 plus SR141716
- CP55940-inhibited cAMP with versus without bradykinin, significance ([1]; forskolin 1 µM or secretin 30 nM, *P<0.05, **P<0.005, n=3–7): significant difference was found comparing the effect of CP55940 with and without BK

Molecule: RpSKDLRHAFRSMFPSSE [IL4pSer402]
- [35S]GTPγS binding to Gαi3 compared with IL4 (Gαi3 (N18TG2 membranes)): not different between IL4 and IL4pSer402
- CD conformation in 90% TFE [2]: α-Helical conformation
- CD conformation in SDS [2]: α-Helical conformation
- CD isodichroic point [2]: 203 nm
- Lowest TFE concentration inducing helical conformation ([2]; CD): 40 % TFE
- Methanol concentration at which helical conformation is induced ([2]; CD): 50 % methanol
- Distance between Cα carbons of Arg401 and Glu417 (NMR secondary structure): 23.61 Å

Molecule: RSKDLRHAFRSMFPSSE [IL4]
- Conformation of unphosphorylated IL4 in SDS micelles ([3]; SDS micelles, CD and NMR): induced significant helical structure
- CD conformation of unphosphorylated IL4 in aqueous environment ([3]; aqueous): random coil conformation
- Autonomous G protein activation (Gi/o): can activate G proteins autonomously as a pepducin
- Reduction of cAMP levels ([4]; CB1R-independent): able to reduce cAMP levels in a CB1R-independent manner
- Functional activity in absence of CB1R expression ([4]; Chinese hamster ovary cells without CB1R): still functional
- Distance between Cα carbons of Arg401 and Glu417 (NMR secondary structure): 26 Å

Molecule: Cc1c(C(=O)c2cccc3ccccc23)c2cccc3c2n1[C@H](CN1CCOCC1)CO3 [WIN55212–2, reference compound]
- Significance of Gi3 stimulation by WIN55212–2 versus IL4 (Gαi3 (N18TG2 membranes); ANOVA, Dunnett's, **P<0.005): significantly different compared to IL4 in Gi3
- % over stimulation by WIN55212–2, Gi3 (Gαi3 (N18TG2 membranes); WIN55212–2 1 µM, N18TG2 membranes, anti-Gαi3 SPA, mean ± SEM): 62.7 ±6.6%
- Significance of Gαi3 stimulation versus basal (Gαi3 (N18TG2 membranes); [5]): significantly different from basal
- % over stimulation by WIN55212–2, Go (Gαo (N18TG2 membranes); WIN55212–2 1 µM, N18TG2 membranes, anti-Gαo SPA, mean ± SEM): 19±2.8%
- Significance of Gαo stimulation versus basal (Gαo (N18TG2 membranes); [5]): significantly different from basal

Molecule: RSKDLRHAFRSMFPpSSE [IL4pSer415]
- [35S]GTPγS binding to Gαi3 compared with IL4 (Gαi3 (N18TG2 membranes)): more efficacious than IL4; also recorded: higher efficacy than IL4
- Inhibition of cAMP accumulation at 100 µM versus IL4 or IL4pSer402 ([1]; N18TG2 cells): inhibited cAMP accumulation to a greater extent than IL4 or IL4pSer402; also recorded: more efficaciously than IL4 and IL4pSer402
- CD conformation in 90% TFE [2]: a slight shift toward helicity was initiated
- CD conformation in phosphate buffer [2]: random coil
- CD conformation in SDS [2]: induction of α-helix in SDS
- CD conformation in TFE [2]: random coil
- CD conformation in methanol [2]: random coil
- Distance between Cα carbons of Arg401 and Glu417 (NMR secondary structure): 21.52 Å
